Screening data as filed in PubChem BioAssay.
Scp-1 inhibitor – Scp-1 phosphatase inhibitors, primary screen, biochemical, colorimetric, uHTS | Carboxy-terminal domain RNA polymerase II polypeptide A small phosphatase 1 (Homo … | Recombinant Scp1, phosphopeptide, malachite green phosphate absorbance | inhibition, % at 20 µM | 0.88% of 340,000 active | AID 493091, 2011;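 active = inhibition above about 50% at 20 µM, limit read from the data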;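 also: plate controls were DMSO wells with enzyme for no effect and wells lacking enzyme for full effect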
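Material – SCP-1 phosphatase catalytic domain, residues 76-261 · Buffer or medium – Acidic Tris acetate buffer with magnesium and detergent · Also added – Phospho 17-mer peptide substrate · Compound – single 20 µM dose, 1% DMSO · Times – 45 min room-temperature reaction, 5 min colour, 30 min stabiliser · Technique – Phosphate-binding colour reagent, absorbance read at 630 nm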
LMPTP block – LMPTP phosphatase inhibitors, primary screen, biochemical, fluorescence intensity, uHTS; Low molecular weight phosphotyrosine protein phosphatase (Homo sapiens), P24666; recombinant LMPTP-A, OMFP fluorogenic substrate; inhibition, % at 20 µM; 0.22% of 360,000 active;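 active = compounds that cut the enzyme signal by at least half of the control window in the single-dose screen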;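 also: plate controls were DMSO wells with enzyme plus substrate for no effect and substrate without enzyme for full effect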
Target sequence (P24666 whole entry, looked up): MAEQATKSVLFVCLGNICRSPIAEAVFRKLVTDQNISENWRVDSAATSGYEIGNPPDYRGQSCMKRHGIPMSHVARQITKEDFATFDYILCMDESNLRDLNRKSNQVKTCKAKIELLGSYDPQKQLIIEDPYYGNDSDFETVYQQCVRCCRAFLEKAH
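Material: LMPTP-A; amount: 0.625 nM enzyme; doses: single 20 µM dose; times: reaction 50 min, room temperature, dark; technique: fluorescence intensity of OMFP turnover product; benchmarks: no-enzyme and uninhibited controls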
NadD inh – inhibitors of S. aureus NadD, primary screen, biochemical, colorimetric, uHTS; 0.78% of 360,000 active; AID 602399, 2012; purified NadD enzyme, colorimetric absorbance read-out; inhibition, % at 20 µM; in the data active = inhibition above about 26%
STEP block – STEP phosphatase inhibitors, primary screen, biochemical, fluorescence intensity, uHTS; Tyrosine-protein phosphatase non-receptor type 5 (Homo sapiens), P54829; recombinant STEP, OMFP fluorogenic substrate; inhibition, % at 20 µM; 0.25% of 360,000 active;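 active = inhibition at 20 µM, scaled per plate between control wells, above about 37%, limit read from the data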;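 also: 0% = DMSO with enzyme and substrate and 100% = substrate only without enzyme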
Target sequence (P54829 whole entry, looked up): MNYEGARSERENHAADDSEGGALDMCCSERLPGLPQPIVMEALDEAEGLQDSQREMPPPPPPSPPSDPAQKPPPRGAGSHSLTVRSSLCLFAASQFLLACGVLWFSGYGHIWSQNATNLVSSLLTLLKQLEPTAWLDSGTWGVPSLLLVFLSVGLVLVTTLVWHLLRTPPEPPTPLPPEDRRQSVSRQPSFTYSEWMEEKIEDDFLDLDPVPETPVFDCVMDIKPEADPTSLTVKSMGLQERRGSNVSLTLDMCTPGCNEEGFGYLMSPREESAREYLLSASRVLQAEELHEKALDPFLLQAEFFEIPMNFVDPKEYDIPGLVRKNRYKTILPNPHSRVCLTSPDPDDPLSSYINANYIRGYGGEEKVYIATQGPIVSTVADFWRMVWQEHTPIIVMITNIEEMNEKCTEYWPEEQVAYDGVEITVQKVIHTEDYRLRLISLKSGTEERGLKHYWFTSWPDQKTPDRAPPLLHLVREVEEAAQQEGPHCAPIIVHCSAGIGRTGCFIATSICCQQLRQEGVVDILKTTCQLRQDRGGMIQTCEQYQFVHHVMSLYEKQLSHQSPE
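System: STEP (striatal-enriched tyrosine phosphatase) enzyme, cell-free; medium: Bis-Tris pH 6.0 buffer with DTT, detergent; dosing: 20 µM, 1% DMSO; times: reaction 20 min, ambient temperature; detection: fluorescence, 480/540 nm; read-out basis: normalized % inhibition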
rCAG RNA binder – binders of r(CAG) RNA repeats, primary screen, biochemical, fluorescence; AID 651821, 2012; 1.3% of 370,000 active; inhibition, % at 3 µM; r(CAG) RNA repeat, TO-PRO-1 dye displacement fluorescence;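 active = inhibition above the plate cutoff, the mean of all test compounds on that plate plus 3 SD, cut at about 35% in these data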;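 also: 0% = DMSO alone and 100% = 100 µM mitoxantrone as full dye displacement; higher means more dye released from RNA so lower well fluorescence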
NadD conf – inhibitors of S. aureus NadD, confirmation, biochemical, colorimetric, single concentration; shares compounds with NadD inh; purified S. aureus NadD, colorimetric enzyme assay; inhibition, % at 20 µM; 13% of 2,000 active; AID 624309, 2012; in the data active = inhibition mostly above about 42%, no sharp cut-off; inactive = mostly below about 42%
* marks the source's active call; other numbers are inactive results; nt = no result shown. In the library only some 2.6% were active in any assay of this set; here they are far more common.

SMILES | Scp-1 inhibitor | LMPTP block | NadD inh | STEP block | rCAG RNA binder | NadD conf
CC(=O)c1ccc(-n2c(SCC(=O)c3c[nH]c4ccccc34)nc3ccccc3c2=O)cc1 | 18 | 1 | 37* | 2 | 18 | 27
CCOCC(=O)NC(=O)N1C[C@H]2CON(C)[C@H]2C[C@H]1c1ccc(OC)cc1 | nt | nt | nt | nt | 2 | nt
O=C(NC(C(=O)N/N=C/c1c2ccccc2cc2ccccc12)c1n[nH]c(=O)c2ccccc12)c1ccccc1 (stereo not drawn) | -3 | 1 | 51* | 0 | 20 | 23
Nc1ccccc1C(=O)/C=C/c1ccc2c(c1)OCO2 | -6 | 2 | -4 | 0 | 2 | nt
COC(=O)C1CN(Cc2ccc(OC)cc2)CCS(=O)(=O)N1Cc1ccc(F)cc1 (stereo not drawn) | nt | nt | nt | nt | 2 | nt
O=C(Nc1ccccc1N1CCCC1)c1cccc(-c2cc3ccccc3oc2=O)c1 | -2 | 3 | 22 | 8 | 5 | nt
CC1Cc2ccccc2N1Cc1nc2scc(-c3cccs3)c2c(=O)[nH]1 (stereo not drawn) | -13 | 3 | 46* | -3 | 11 | -4
Cc1cccc(NC(=S)NC(=O)c2cc(-c3ccccc3)nc3ccccc23)c1 | 8 | 1 | 24 | 3 | 11 | nt
CC(=O)N1c2ccccc2C(=O)NCC1C(=O)NC(C)(C)C (stereo not drawn) | nt | nt | nt | nt | 1 | nt
CC(C)C[C@@H](CN1CCCC1CN1C(=S)NC[C@@H]1Cc1ccc(O)cc1)N1C[C@H](Cc2ccc(O)cc2)N(CC2CCCCCC2)C1=S (stereo partly drawn) | 24 | 5 | 55* | -2 | 18 | 36
Cc1ccccc1-n1c(SCC(=O)N/N=C/C=C/c2ccccc2[N+](=O)[O-])nc2ccccc2c1=O | -3 | 3 | 33* | -1 | 16 | 18
Cn1cncc1C#Cc1ccc(N2C(c3ccsc3)=Cc3ccc(F)cc3C2c2c[nH]c3ccccc23)cc1 (stereo not drawn) | nt | 4 | 39* | nt | 15 | 39
Cn1cc(C(=O)c2ccc(Cl)cc2Cl)cc1C(=O)N/N=C(\N)COc1ccc(Cl)cc1Cl | 22 | 3 | 41* | -7 | 13 | 29
CCOc1ccc(CCN2C(=S)N([C@@H](Cc3ccc(O)cc3)CN3CCC[C@@H]3CN3C(=S)NC[C@@H]3Cc3ccccc3)C[C@@H]2Cc2ccc(O)cc2)cc1 | nt | 4 | 45* | 2 | 18 | 41
O=C(Nc1nnc(-c2ccc3c(c2)CCCC3)o1)c1ccc(Cl)cc1Cl | -9 | 2 | 36* | 1 | 57* | 24
N#C/C(=C\c1coc2ccc(O)cc2c1=O)C(=O)Nc1nc2ccccc2s1 | 9 | 9 | 30* | -89 | -70 | 42
CCC(=O)N1C(=O)CCN(C(C)=O)c2ccccc21 | 0 | -3 | 36* | 4 | 0 | 9
CCOC(=O)[C@@]12CCCC3=C1N(CCC3)C(=O)[C@H]2CC(=O)NCCCN1CCCC1=O | nt | nt | nt | nt | 0 | nt
COc1cccc(NC(=O)Nc2nc3ncccn3c2-c2ccc(C(F)(F)F)cc2)c1 | nt | nt | nt | nt | 1 | nt
CN(C)CC(c1ccc(O)cc1)C1(O)CCCCC1 (stereo not drawn) | nt | nt | nt | nt | 2 | nt
O=C(CCc1ccccc1)N[C@H]1[C@H](OCc2ccccc2)CCC[C@@]12C(=O)N(Cc1ccccc1)c1ccccc12 | nt | nt | nt | nt | 8 | nt
Cc1nc(SCc2nc3cc(Cl)c(F)cc3[nH]2)c2oc3ccccc3c2n1 | -5 | 5 | 37* | 0 | 7 | 4
COc1ccc(/C=N/NC(=O)c2nc(-c3ccccc3)cc(-c3ccccc3)n2)cc1O | 1 | 3 | 38* | 3 | 15 | 42
COC(=O)C[C@H]1CC[C@@H]2[C@H](COc3ccc(NS(C)(=O)=O)cc3C(=O)N2C)O1 | nt | nt | nt | nt | 0 | nt
COC(=O)[C@]12C[C@H](CC(=O)N3CCN(C(=O)c4ccco4)CC3)C(=O)N(CCc3ccc(OC)c(OC)c3)C1=C[C@H](COCc1ccccc1)O[C@@H]2C | nt | nt | nt | nt | 3 | nt
SMILES | Scp-1 inhibitor | LMPTP block | NadD inh | STEP block | rCAG RNA binder | NadD conf
Cc1cc(=O)[nH]c(SCC(=O)Nc2ccc(Cl)cc2)n1 | nt | nt | nt | nt | 1 | nt
CCOC(=O)C1=C(C)N=c2s/c(=C\c3ccc(OC(C)=O)c(OCC)c3)c(=O)n2C1/C=C/c1ccccc1 (stereo not drawn) | 3 | 1 | 54* | 0 | 3 | 4
CCCc1cc(=O)[nH]c2nnc(SCC(=O)Nc3nccs3)n12 | -3 | -1 | 0 | -2 | 1 | nt
O=C(/C=C/c1cccc([N+](=O)[O-])c1)NC(=S)Nc1cccc(NC(=O)c2ccccc2Cl)c1 | -6 | 2 | 29* | 0 | 12 | -5
COc1cccc(/C=N/NC(=O)CCn2c3ccccc3c3ccccc32)c1 | nt | 2 | -2 | 1 | 10 | nt
COc1cc(NS(=O)(=O)c2ccc(NC(=S)NC(=O)c3sc4cc(F)ccc4c3Cl)cc2)nc(OC)n1 | -2 | 2 | 35* | 2 | 17 | 24
O=C(Nc1ncc(Cc2ccccc2Cl)s1)c1ccc(-c2cccc([N+](=O)[O-])c2)o1 | -3 | 1 | 36* | 2 | 8 | 3
O=C(C1CCN(c2cncnc2)CC1)N1CCOCC1 | nt | nt | nt | nt | 0 | nt
C[C@H]1CCCN1c1cccc2c1S(=O)(=O)N1CC[C@@H](C1)O2 | nt | nt | nt | nt | 5 | nt
CN(C)[C@@H]1CCN(c2ccc3c(c2)O[C@H]2CCN(C2)S3(=O)=O)C1 | nt | nt | nt | nt | 2 | nt
CCOC(=O)c1c2ccc(OCC(=O)N/N=C/c3ccc(C)cc3)cc2n2ccccc12 | 6 | 2 | 37* | 2 | 4 | 1
Cc1cccc(-c2cnn(-c3cccc([N+](=O)[O-])c3)c2N)c1 | -6 | 1 | -6 | 3 | 0 | nt
COc1ccc(/C=N\NC(=O)c2ccccc2F)cc1COc1ccc(F)cc1F | -9 | 8 | -5 | 3 | 5 | nt
CCOC(=O)c1cc(-c2ccccc2)sc1NC(=O)C(C)N1C(=O)NC(C)(c2ccc(Cl)cc2)C1=O (stereo not drawn) | -9 | 2 | 30* | 1 | 22 | -8
O=C1C=C(c2ccc3c(c2)OCO3)C[C@@H](c2ccc3c(c2)OCO3)C1 | 6 | 1 | -9 | 0 | 4 | nt
COc1ccc2c(c1)C(=O)N1[C@H]3c4cc(Br)ccc4OC[C@@H]3[C@H](c3ccccc3)[C@]1(C)C(=O)N2 | -10 | 0 | 30* | 1 | nt | 25
